The values below come from ChEMBL document CHEMBL4699442, “Discovery of Soft-Drug Topical Tool Modulators of Sphingosine-1-phosphate Receptor 1 (S1PR1)” (ACS Med Chem Lett, 2019).

A short description of series [1]: Metabolic stability in human Hepatocyte assessed as intrinsic clearance at 1 uM incubated for 90 mins by UPLC-MS/MS analysis. The format is ADME, tissue-based. The conditions noted are these: hepatocytes. Summed up: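 Human hepatocytes were incubated with compound to capture phase 2 and other metabolism.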
Series [2] in a line: Lipophilicity, logD of compound at pH 7.4 by RP-HPLC analysis. The conditions noted are these: buffer. The class given is physicochemical.
Series [3] can be described thus: Dissociation constant, pKa of compound by potentiometric fast UV-metric titration method. The class given is physicochemical.
Series [4] in a line: Metabolic stability in human skin S9 cells assessed as half life at 0.5 uM incubated for 180 mins by UPLC-MS/MS analysis. The format is ADME, subcellular, Zone of skin. The conditions noted are these: s9, 3 h. In a few lines:
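Skin S9 fraction was incubated with compound in the presence of enzymatic cofactors. Stability was followed over 180 min, n = 1.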

A short description of series [5]: Stability of compound in DMSO assessed as decrease in purity incubated for 24 hrs. The class given is physicochemical. In a few lines: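 Compound was held in DMSO solution and its stability judged after 24 h. Single determination, n = 1.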

The logD is the decadic logarithm of the distribution of all forms, ionised or not, between an organic phase and buffer at a given pH. The pKa is the pH at which an ionisable group is half protonated. A low value points to a group that gives up its proton readily. `CCC/N=C1\S/C(=C\c2ccc(O)c(Cl)c2)C(=O)N1c1ccccc1C`: the CLH in series [1] is 8.4 mL/min/g. Moreover, the logD in series [2] was 3.8. The pKa in series [3] turned out to be 6.8. In turn, `CCC/N=C1\S/C(=C\c2ccc(O)c(Cl)c2)C(=O)N1C1CCS(=O)(=O)CC1` had a pH-dependent lipophilicity (logD) in series [2] of 2.6. For `CCC/N=C1\S/C(=C\c2ccc(O)c(C(C)C)c2)C(=O)N1c1ccccc1C`, the CLH in series [1] is 12 mL/min/g. This compound displayed a logD in series [2] of 4.3. The same compound showed a pKa in series [3] of 8.6. On to `CCC/N=C1\S/C(=C\c2ccc(O)c(Cl)c2)C(=O)N1c1ccccc1OC`, for which the logD in series [2] was determined as 3.3.

`Cc1ccccc1N1C(=O)/C(=C/c2ccc(O)c(Cl)c2)S/C1=N\CCCF`: the log distribution coefficient (logD) in series [2] worked out at 3.4.

`CCC/N=C1\S/C(=C\c2ccc(OC(=O)CCO)c(C)c2)C(=O)N1c1ccccc1C`: the t1/2 in series [4] stood at 8.2 min. On to `CCC/N=C1\S/C(=C\c2ccc(O)cc2)C(=O)N1c1ccccc1C`, for which the CLH in series [1] stood at 1.7 mL/min/g. For the same compound, the logD in series [2] was 3.5. In addition, the pKa in series [3] was determined as 8.3.

Consider `CCC/N=C1\S/C(=C\c2ccc(OC(C)=O)c(Br)c2)C(=O)N1c1ccccc1C`, for which the t1/2 in series [4] was determined as 8.8 min.

Take `CCC/N=C1\S/C(=C\c2ccc(O)c(C)c2)C(=O)N1c1ccccc1C`: in series [1], the CLH was found to be 31 mL/min/g. The compound further displayed a logD in series [2] of 3.8. For the same compound, the pKa in series [3] was found to be 8.5. For the compound `CCC/N=C1\S/C(=C\c2ccc(OC(=O)COC)c(C)c2)C(=O)N1c1ccccc1C`, the Stabilty entry in series [5] was “Unstable”. Turning to `CCC/N=C1\S/C(=C\c2ccc(O)cn2)C(=O)N1c1ccccc1C`, the CLH in series [1] was 7.9 mL/min/g. Besides, in series [2], the logD is 3. This compound yielded a pKa in series [3] of 7.1.

The compound `CCC/N=C1\S/C(=C\c2ccc(O)c(Cl)c2)C(=O)N1C(C)C` registered a logD in series [2] above 4.3. Still for that read-out and setting: the figure for `CCC/N=C1\S/C(=C\c2ccc(O)c(Cl)c2)C(=O)N1c1ccccc1O` is 2.7. Still for that read-out and setting: the same measure for `Cc1ccccc1N1C(=O)/C(=C/c2ccc(O)c(Cl)c2)S/C1=N\C1COC1`: 2.6. On to `CCC/N=C1\S/C(=C\c2ccc(OC(=O)C(C)(C)C)c(C)c2)C(=O)N1c1ccccc1C`, for which the t1/2 in series [4] is given as above 180 min.

For the compound `CCC/N=C1\S/C(=C\c2ccc(O)c(Cl)c2)C(=O)N1C1CC1`, the log distribution coefficient (logD) in series [2] stood at 3.4.

Take `CCC/N=C1\S/C(=C\c2ccc(OC(=O)C(C)C)c(C)c2)C(=O)N1c1ccccc1C`: in series [4], the t1/2 was found to be 21 min. The compound `CCC/N=C1\S/C(=C\c2ccc(O)c(Cl)c2)C(=O)N1C1CCOCC1` displayed a logD in series [2] of 3.7.

Turning to `CCC/N=C1\S/C(=C\c2ccc(OC(C)=O)c(C)c2)C(=O)N1c1ccccc1C`, in series [4], the t1/2 is 7.3 min.

On to `CCC/N=C1\S/C(=C\c2ccc(OC(C)=O)c(C(F)(F)F)c2)C(=O)N1c1ccccc1C`, for which, in series [4], the t1/2 is 8.3 min. Regarding `CCC/N=C1\S/C(=C\c2ccc(OC(=O)CN(C)C)c(C)c2)C(=O)N1c1ccccc1C`, the Stabilty result in series [5] is on record as “Unstable”. As for `COCC/N=C1\S/C(=C\c2ccc(O)c(Cl)c2)C(=O)N1c1ccccc1C`, the log distribution coefficient (logD) in series [2] was found to be 2.9.

Regarding `CCC/N=C1\S/C(=C\c2ccc(O)c(Br)c2)C(=O)N1c1ccccc1C`, the CLH in series [1] is 6 mL/min/g. This compound returned a pH-dependent lipophilicity (logD) in series [2] of 3.9. Moreover, the pKa in series [3] was 6.4. In the case of `Cc1ccccc1N1C(=O)/C(=C/c2ccc(O)c(Cl)c2)S/C1=N\CCO`, the logD in series [2] was 1.9. On to `CCC/N=C1\S/C(=C\c2ccc(OC(=O)CCOC)c(C)c2)C(=O)N1c1ccccc1C`, for which the t1/2 in series [4] came to 4.8 min. On to `CCC/N=C1\S/C(=C\c2ccc(O)c(C(F)(F)F)c2)C(=O)N1c1ccccc1C`, for which the CLH in series [1] turned out to be 4.2 mL/min/g. This compound displayed a logD in series [2] of 3.8. This compound showed a pKa in series [3] of 6.6. With `CCC/N=C1\S/C(=C\c2ccc(O)c(Cl)c2)C(=O)N1C1CCN(C)C(=O)C1` (racemic), the pH-dependent lipophilicity (logD) in series [2] was 0.6.

For `CCC/N=C1\S/C(=C\c2ccc(OC[C@H](O)CO)c(Cl)c2)C(=O)N1c1ccccc1C` [PONESIMOD], in series [4], the t1/2 is listed as above 180 min.
